Assay results published in ChEMBL document CHEMBL1145571, “Carboxylic acid isosteres improve the activity of ring-fused 2-pyridones that inhibit pilus biogenesis in E. coli” (Bioorg Med Chem Lett, 2008).

Legend:
Escherichia coli [1] = experiment: Inhibition of P pilus biogenesis in Escherichia coli HB101/pPAP5 assessed as agglutination of erythrocytes at 1.8 mM; format: functional
How it was run: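 E. coli HB101/pPAP5 grown 24 h at 37 °C on TSA containing 1.8 mM compound, 2.5% DMSO and 100 μg/ml ampicillin. Cells scraped off, suspended in PBS pH 7.4 to OD600 = 1.0. 1 ml pelleted at 2000g for 5 min, resuspended in 80 μl PBS, then serially diluted in PBS for hemagglutination read-out.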

[2] = biological target: Chaperone protein PapD (Escherichia coli) (UniProt P15319); experiment: Binding affinity to Escherichia coli PapD relative to control; design: concentration or dose not given beside the values
Escherichia coli [3] = experiment: Inhibition of pili-dependent biofilm formation of Escherichia coli HB101/pPAP5; format: functional, organism-based
Escherichia coli [4] = experiment: Inhibition of pili-dependent biofilm formation of Escherichia coli HB101/pPAP5 at 400 uM; format: functional; design: scale not given: the % may be the effect or the level left

Sequence of Chaperone protein PapD (Escherichia coli) (P15319 whole entry, looked up): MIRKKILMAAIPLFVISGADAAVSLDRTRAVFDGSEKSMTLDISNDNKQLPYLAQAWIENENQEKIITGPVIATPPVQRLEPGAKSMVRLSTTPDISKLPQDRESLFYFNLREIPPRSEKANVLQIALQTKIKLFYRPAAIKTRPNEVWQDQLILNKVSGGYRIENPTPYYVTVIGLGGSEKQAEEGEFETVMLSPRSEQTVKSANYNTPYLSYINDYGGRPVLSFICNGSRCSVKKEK

Row | Activity [2] | IC50 (Escherichia coli [3]) | Compound | Activity (Escherichia coli [1]) | Activity (Escherichia coli [4])
1 |  |  | C[C@@H](C(=O)O)n1cc(-c2ccccc2)c(Cc2cccc3ccccc23)cc1=O | 32 | 
2 |  |  | O=c1cc(Cc2cccc3ccccc23)c(-c2ccccc2)c2n1[C@H](c1nnn[nH]1)CS2 | 2 | 
3 |  |  | CS(=O)(=O)NC(=O)[C@@H]1CSc2c(-c3ccccc3)c(Cc3cccc4ccccc34)cc(=O)n21 | 4 | 
4 | 40% |  | NC(=O)[C@@H]1CSc2c(C3CC3)c(Cc3cccc4ccccc34)cc(=O)n21 | 64 | 
5 | 100% |  | O=C(NS(=O)(=O)c1ccccc1)[C@@H]1CSc2c(C3CC3)c(Cc3cccc4ccccc34)cc(=O)n21 | 4 | 
6 |  |  | O=C(NO)[C@@H]1CSc2c(-c3ccccc3)c(Cc3cccc4ccccc34)cc(=O)n21 | 128 | 
7 | 67% | 65 µM | O=c1cc(Cc2cccc3ccccc23)c(C2CC2)c2n1[C@H](c1nnn[nH]1)CS2 | 4 | 
8 |  |  | NC(=O)[C@@H]1CSc2c(-c3ccccc3)c(Cc3cccc4ccccc34)cc(=O)n21 | 64 | 
9 | 71% |  | O=C([O-])[C@@H]1CSc2c(C3CC3)c(Cc3cccc4ccccc34)cc(=O)n21.[Li+] | 8 | 45%
10 |  |  | O=C(NS(=O)(=O)c1ccccc1)[C@@H]1CSc2c(-c3ccccc3)c(Cc3cccc4ccccc34)cc(=O)n21 | 4 | 
11 | 52% |  | O=C(NO)[C@@H]1CSc2c(C3CC3)c(Cc3cccc4ccccc34)cc(=O)n21 | 64 | 
12 | 62% | 30 µM | CS(=O)(=O)NC(=O)[C@@H]1CSc2c(C3CC3)c(Cc3cccc4ccccc34)cc(=O)n21 | 2 | 
13 | 33% |  | C[C@@H](C(=O)[O-])n1cc(C2CC2)c(Cc2cccc3ccccc23)cc1=O.[Li+] | 32 | 
